Reference: ChEMBL document CHEMBL3351472, “Synthesis and Biological Activity of 25-Hydroxy-2-methylene-vitamin D3 analogues monohydroxylated in the A-ring” (J Med Chem, 2014)

What was measured:
[1] = target: T1, Vitamin D3 receptor (Rattus norvegicus) (UniProt P13053); assay: Ratio of 1alpha,25-(OH)2D3 Ki to compound Ki for full-length recombinant rat vitamin D receptor after 30 mins by liquid scintillation counting
T1 sequence (whole entry): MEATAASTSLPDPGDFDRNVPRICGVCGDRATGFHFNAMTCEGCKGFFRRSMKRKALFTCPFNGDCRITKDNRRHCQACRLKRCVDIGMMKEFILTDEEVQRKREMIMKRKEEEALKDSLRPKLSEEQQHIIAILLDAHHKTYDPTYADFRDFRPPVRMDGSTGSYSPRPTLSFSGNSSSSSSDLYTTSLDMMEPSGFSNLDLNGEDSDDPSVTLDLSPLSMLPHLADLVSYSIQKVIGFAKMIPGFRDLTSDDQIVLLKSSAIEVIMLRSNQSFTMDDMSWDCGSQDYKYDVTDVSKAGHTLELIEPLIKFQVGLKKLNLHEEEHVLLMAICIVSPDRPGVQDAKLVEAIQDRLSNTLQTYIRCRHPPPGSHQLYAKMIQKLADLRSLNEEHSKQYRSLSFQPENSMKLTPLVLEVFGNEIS
Procedure, shortened: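 Competitive binding to VDR was run against radiolabeled 1α,25-(OH)₂D₃ at 1 nM. […] Duplicate determinations were made on two separate occasions. Each value is the mean of the 1α,25-(OH)₂D₃ Ki divided by the analogue Ki.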

HL-60 = assay: Ratio of 1alpha,25-(OH)2D3 ED50 to compound ED50 for induction of human HL60 cell differentiation by nitro blue tetrazolium reduction assay; format: functional
Procedure, shortened: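 HL-60 promyelocytes were scored for maturation to monocytes as the percentage of cells reducing nitro blue tetrazolium. ED₅₀, the concentration giving 50% maturation, was taken from dose−response curves. The experiment was run in duplicate twice. Each value is the mean of the 1α,25-(OH)₂D₃ ED₅₀ divided by the analogue ED₅₀.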

[2] = target: T1, Vitamin D3 receptor (Rattus norvegicus); assay: Ratio of 1alpha,25-(OH)2D3 ED50 to compound ED50 for VDR-mediated 24-hydroxylase gene expression in rat ROS 17/2.8 cells after 16 hrs by luciferase reporter assay; format: cell-based
Procedure, shortened: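 Rat osteosarcoma cells stably transfected with a 24-hydroxylase gene reporter plasmid were used as a transcription assay. ED₅₀ is the concentration raising luciferase activity by 50%, taken from dose−response curves. Each value is the ratio of the 1α,25-(OH)₂D₃ ED₅₀ to the analogue ED₅₀.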

Rattus norvegicus [3] = assay: Effect on bone calcium mobilization in weanling Sprague-Dawley rat assessed as serum calcium level at 87 pmol/day, ip administered as 4 consecutive daily doses measured 24 hrs after last dose (reference value: 4.2 to 4.9 mg/dL); format: functional
Rattus norvegicus [4] = assay: Effect on bone calcium mobilization in weanling Sprague-Dawley rat assessed as serum calcium level at 780 pmol/day, ip administered as 4 consecutive daily doses measured 24 hrs after last dose (reference value: 4.2 to 4.9 mg/dL); format: functional
Rattus norvegicus [5] = assay: Effect on bone calcium mobilization in weanling Sprague-Dawley rat assessed as serum calcium level at 7020 pmol/day, ip administered as 4 consecutive daily doses measured 24 hrs after last dose (reference value: 4.2 to 4.9 mg/dL); format: functional
Rattus norvegicus [6] = assay: Effect on intestinal calcium transport in weanling Sprague-Dawley rat assessed as increase in ratio of serosal to mucosal calcium level at 780 pmol/day, ip administered as 4 consecutive daily doses measured 24 hrs after last dose; format: functional
Rattus norvegicus [7] = assay: Effect on intestinal calcium transport in weanling Sprague-Dawley rat assessed as increase in ratio of serosal to mucosal calcium level at 87 pmol/day, ip administered as 4 consecutive daily doses measured 24 hrs after last dose; format: functional
Rattus norvegicus [8] = assay: Effect on intestinal calcium transport in weanling Sprague-Dawley rat assessed as increase in ratio of serosal to mucosal calcium level at 7020 pmol/day, ip administered as 4 consecutive daily doses measured 24 hrs after last dose; format: functional
Rattus norvegicus [9] = assay: Effect on intestinal calcium transport in weanling Sprague-Dawley rat assessed as increase in ratio of serosal to mucosal calcium level at 35100 pmol/day, ip administered as 4 consecutive daily doses measured 24 hrs after last dose; format: functional
Rattus norvegicus [10] = assay: Effect on bone calcium mobilization in weanling Sprague-Dawley rat assessed as serum calcium level at 32 pmol/day, ip administered as 4 consecutive daily doses measured 24 hrs after last dose (reference value: 4.2 to 4.9 mg/dL); format: functional
Rattus norvegicus [11] = assay: Effect on intestinal calcium transport in weanling Sprague-Dawley rat assessed as increase in ratio of serosal to mucosal calcium level at 32 pmol/day, ip administered as 4 consecutive daily doses measured 24 hrs after last dose; format: functional
Rattus norvegicus [12] = assay: Effect on bone calcium mobilization in weanling Sprague-Dawley rat assessed as serum calcium level at 35100 pmol/day, ip administered as 4 consecutive daily doses measured 24 hrs after last dose (reference value: 4.2 to 4.9 mg/dL); format: functional

Row | SMILES | Ratio Ki [1] | Ratio ED50 (HL-60) | Ratio ED50 [2] | Activity (Rattus norvegicus [3]) [mg/dL] | Activity (Rattus norvegicus [4]) [mg/dL] | Activity (Rattus norvegicus [5]) [mg/dL] | Ratio (Rattus norvegicus [6]) | Ratio (Rattus norvegicus [7]) | Ratio (Rattus norvegicus [8]) | Ratio (Rattus norvegicus [9]) | Activity (Rattus norvegicus [10]) [mg/dL] | Ratio (Rattus norvegicus [11]) | Activity (Rattus norvegicus [12]) [mg/dL]
1 | C=C1CC/C(=C/C=C2\CCC[C@]3(C)[C@@H]([C@H](C)CCCC(C)(C)O)CC[C@@H]23)C[C@H]1O | 0.2 | 2.2 | 0.7 |  |  |  |  |  |  |  |  |  | 
2 | C=C1CC(=C)[C@H](O)C/C1=C/C=C1\CCC[C@]2(C)[C@@H]([C@H](C)CCCC(C)(C)O)CC[C@@H]12 | 0.05 | 0.005 | 0.0005 | 4.4 | 5.4 | 8.2 | 9.4 | 5.7 | 10.2 | 9.7 |  |  | 
3 | C=C1CC/C(=C/C=C2\CCC[C@]3(C)[C@@H]([C@@H](C)CCCC(C)(C)O)CC[C@@H]23)C(=C)[C@H]1O | 0.33 | 4 | 1 | 4.9 | 9.7 |  | 12.6 | 10.2 |  |  | 4.8 | 7.9 | 
4 | C=C1[C@H](O)CC(=C/C=C2\CCC[C@]3(C)[C@@H]([C@@H](C)CCCC(C)(C)O)CC[C@@H]23)C[C@H]1O [DP001] | 1 | 25 | 29 |  |  |  |  |  |  |  |  |  | 
5 | C=C1CC[C@H](O)C/C1=C/C=C1\CCC[C@]2(C)[C@@H]([C@H](C)CCCC(C)(C)O)CC[C@@H]12 [CALCIFEDIOL ANHYDROUS] | 0.01 | 0.001 | 0.001 |  |  |  |  |  |  |  |  |  | 
6 | C=C1CC/C(=C\C=C2/CCC[C@]3(C)[C@@H]([C@H](C)CCCC(C)(C)O)CC[C@@H]23)C[C@H]1O | 0.02 | 0.01 | 0.001 |  |  |  |  |  |  |  |  |  | 
7 | C=C1CC/C(=C\C=C2/CCC[C@]3(C)[C@@H]([C@@H](C)CCCC(C)(C)O)CC[C@@H]23)C[C@H]1O | 0.1 | 0.07 | 0.07 |  |  |  |  |  |  |  |  |  | 
8 | C=C1CC(=C)[C@H](O)C/C1=C/C=C1\CCC[C@]2(C)[C@@H]([C@@H](C)CCCC(C)(C)O)CC[C@@H]12 | 0.33 | 0.22 | 0.2 | 4.8 | 7.5 |  | 14.3 | 9.8 |  |  | 4.3 | 9 | 
9 | C=C1/C(=C\C=C2/CCC[C@]3(C)[C@@H]([C@H](C)CCCC(C)(C)O)CC[C@@H]23)C[C@@H](O)C[C@@H]1O [CALCITRIOL] |  |  |  | 5 | 7.5 |  |  |  |  |  |  |  | 
10 | C=C1CC/C(=C/C=C2\CCC[C@]3(C)[C@@H]([C@@H](C)CCCC(C)(C)O)CC[C@@H]23)C[C@H]1O | 0.5 | 2.5 | 2 |  |  |  |  |  |  |  |  |  | 
11 | C=C1CC/C(=C/C=C2\CCC[C@]3(C)[C@@H]([C@H](C)CCCC(C)(C)O)CC[C@@H]23)C(=C)[C@H]1O | 0.25 | 2 | 1 | 4.5 | 5.9 | 8.8 | 11.8 | 8.5 | 9.8 | 11.3 |  |  | 8.2
